SIRT5 block – sirtuin-5 (human) deacylase inhibition; Q9NXA8; Purified SirT5, succinyl-peptide AMC, trypsin-coupled fluorescence; inhibition, % at 15 µM; actives 1.1% (n = 330,000); AID 652115; in the data active means inhibition above about 15%
Target sequence (Q9NXA8 whole entry, looked up): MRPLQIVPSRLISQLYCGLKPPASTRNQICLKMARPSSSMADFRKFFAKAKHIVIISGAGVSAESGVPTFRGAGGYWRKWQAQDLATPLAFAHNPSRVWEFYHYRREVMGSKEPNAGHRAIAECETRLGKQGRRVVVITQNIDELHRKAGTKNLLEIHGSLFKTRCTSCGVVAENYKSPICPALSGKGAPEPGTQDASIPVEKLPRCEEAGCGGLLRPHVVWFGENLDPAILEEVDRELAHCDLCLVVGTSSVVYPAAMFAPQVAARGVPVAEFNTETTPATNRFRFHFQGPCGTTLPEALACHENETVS
CAL PDZ FP-1 – blocks peptide binding to human CAL PDZ domain | purified CAL PDZ, TMR-peptide fluorescence polarization, 1 h | actives 0.02% (n = 330,000) | Q9HD26 | inhibition, % at 20 µM;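 active means highest replicate inhibition of at least 40%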
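material = purified tagged CAL PDZ domain construct (CerCALP) | buffer or medium = sodium phosphate/NaCl buffer pH 7.4 with TCEP, IgG, Thesit | reagent = TMR-labelled reporter peptide T*-PRC34 bound in PDZ groove | incubation = 1 h room-temperature incubation prior to read | measured by = fluorescence polarization (mP) | evaluation = percent inhibition from loss of millipolarization | control set = unlabelled peptide and DMSO controls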
CAL PDZ FP-2 – blocks peptide binding to the human CAL PDZ domain; inhibition, % at 24.9 µM; purified CAL PDZ, TMR-peptide fluorescence polarization, 1 h; actives 0.92% (n = 300,000); Q9HD26;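 active means mean inhibition of at least 30% with at least half of replicates also reaching 30%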
DENV2 CPE – DENV2-induced cell death inhibition; actives 1.7% (n = 350,000); DENV2-infected cells, cytopathic effect rescue, plate reader; CPE inhibition, % at 9.99 µM; AID 651640; in the data active means CPE inhibition above about 20%, passing the limit was not always enough; tested in BHK-21 cells
S100A4 inh HTS – S100A4-myosin IIA interaction inhibition; P26447; S100A4/TAMRA-MyoIIA peptide fluorescence polarization; inhibition, % at 10.7 µM; actives 0.14% (n = 360,000); AID 652163;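 active means mean inhibition of at least 70% across replicates, with every replicate also reaching that level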
Target sequence (P26447 whole entry, looked up): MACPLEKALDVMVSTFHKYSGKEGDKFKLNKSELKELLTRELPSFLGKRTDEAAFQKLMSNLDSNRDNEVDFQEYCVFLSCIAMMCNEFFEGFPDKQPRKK
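Compound dosing: one dose per compound; test system: human S100A4 monomer with TAMRA-labelled myosin IIA peptide; probe or stimulus: TAMRA-labelled myosin IIA heavy-chain peptide probe, 5 nM; medium: HEPES buffer with Ca2+, pH 7.2; schedule: 5 min incubation before reading; benchmarks: neutral control DMSO, positive control TFP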
ERAP1 inh – blocks human ERAP1 aminopeptidase activity; recombinant ERAP1, Leu-AMC fluorescence, 60 min; Q9NZ08; AID 652197; actives 0.15% (n = 340,000); inhibition, % at 10.7 µM;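 active means mean replicate inhibition of at least 30%, or all replicates individually reaching that 30% level; inactive means mean below 30% and not every replicate reaching it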
Hits are given with their value; . = inactive; / = not tested or not shown. The list is not random: actives were taken first. Their share in the collection is about 2.9%.

SMILES	SIRT5 block	CAL PDZ FP-1	CAL PDZ FP-2	DENV2 CPE	S100A4 inh HTS	ERAP1 inh
O=C(C[C@@H]1CC[C@H]2[C@@H](COC[C@H](O)CN2C(=O)c2ccncc2)O1)Nc1ccc(-c2ccccc2)cc1	.	/	/	28	.	.
O=C([C@H]1[C@H](CO)[C@H]2Cn3c(cccc3=O)[C@@H]1N2CC1CCCCC1)N1CCOCC1	.	/	/	63	.	.
COc1ccc(S(=O)(=O)N(C)C[C@@H]2Oc3ccc(N(C)C)cc3CC(=O)N([C@H](C)CO)C[C@@H]2C)cc1	.	/	/	23	.	.
N#C[C@H]1[C@@H](c2ccc(-c3ccccc3F)cc2)[C@@H](CO)N1C(=O)C1CC1	.	/	/	.	.	.
C[C@H]1CN([C@@H](C)CO)C(=O)c2cccc(NS(C)(=O)=O)c2O[C@H]1CN(C)Cc1ccccc1	15	/	/	.	.	.
C[C@@H]1CN([C@@H](C)CO)C(=O)Cc2cc(NC(=O)Nc3cccc4ccccc34)ccc2O[C@H]1CN(C)Cc1ccccc1	.	/	/	20.4	.	.
CC1CCN(C(=O)c2[nH]cnc2C(=O)N[C@@H](CCCCNC(=O)OC(C)(C)C)C(=O)OC(C)(C)C)CC1	/	.	.	.	.	.
COc1ccc(-c2ccc3c(c2)O[C@@H](CN(C)Cc2cccnc2)[C@H](C)CN([C@@H](C)CO)S3(=O)=O)cc1	.	/	/	.	.	.
Clc1ccc(OCCCc2nc(-c3ccncc3)no2)c(Cl)c1	/	/	33	/	/	/
CN(C)CC#Cc1cccc(-c2nc(C(=O)N3CCN(Cc4ccccc4)CC3)cc3c2[C@H](CCO)N(S(=O)C(C)(C)C)C3)c1 (some centres undefined)	.	/	/	.	.	.
Cc1noc(C)c1NC(=O)Nc1ccc2c(c1)C(=O)N(C)[C@H]1CC[C@@H](CC(=O)NCc3ccc(Cl)cc3)O[C@H]1CO2	.	/	/	.	.	.
Cc1noc(C)c1S(=O)(=O)N(C)C[C@H]1Oc2ccc(NS(=O)(=O)c3ccc(F)cc3)cc2CC(=O)N([C@@H](C)CO)C[C@H]1C	.	/	/	.	.	.
C[N+]1(CC(=O)OCCCc2ccccc2)CCCCC1	.	.	.	.	.	.
Cc1noc(C)c1S(=O)(=O)N(C)C[C@H]1Oc2ccc(NC(=O)CCCN(C)C)cc2C(=O)N([C@@H](C)CO)C[C@H]1C	.	/	/	.	.	.
O=C(COC(=O)CSc1ccc([N+](=O)[O-])cc1)NCc1cccs1	15	.	.	.	.	.
C[C@H]1CN([C@@H](C)CO)C(=O)Cc2cc(NS(=O)(=O)c3ccccc3)ccc2O[C@@H]1CN(C)Cc1ccc(-c2ccccc2)cc1	.	/	/	40	.	.
O=C(Nc1ccccc1C(=O)O)c1cc(S(=O)(=O)Nc2ccccc2)ccc1Cl	23.2	.	/	.	.	.
Cn1c(N)c(C(=O)CSc2nnc(C3CC3)n2N)c(=O)n(C)c1=O	19	.	.	.	.	.
Nc1nnc(SCC(=O)Nc2ccc(Cl)c(C(=O)O)c2)s1	17	.	.	.	.	.
CC(C)NC(=O)N(C)C[C@H]1Oc2ccc(NC(=O)CCC(F)(F)F)cc2CC(=O)N([C@H](C)CO)C[C@@H]1C	.	/	/	.	.	.
COc1ccc(NC(=O)N(C)C[C@@H]2Oc3ncc(C#CC(C)(C)O)cc3C(=O)N([C@H](C)CO)C[C@@H]2C)cc1	.	/	/	.	112	.
CSc1cccc(NC(=O)C2CCN(S(=O)(=O)c3ccc4c(c3)NC(=O)CO4)CC2)c1	.	.	.	.	85.8	.
CC(C)OC(=O)CCCNc1ccc([N+](=O)[O-])cc1[N+](=O)[O-]	.	.	.	52.6	.	.
Cc1ccc(-n2c(Cc3cccn3C)nnc2SCC(=O)NCc2ccco2)cc1	/	.	.	/	/	/
O=C(C[C@H]1CC[C@@H]2[C@H](COC[C@H](O)CN2C(=O)Nc2ccc(Cl)cc2)O1)NCCc1ccncc1	.	/	/	.	.	.
SMILES	SIRT5 block	CAL PDZ FP-1	CAL PDZ FP-2	DENV2 CPE	S100A4 inh HTS	ERAP1 inh
CC/C(=N\NS(=O)(=O)c1ccc(C)cc1)c1ccco1	.	/	36	.	.	.
N#C[C@@H]1[C@H](c2ccccc2-c2cccc(F)c2)[C@H](CO)N1C(=O)C1CCCC1	.	/	/	37	.	.
COCC(=O)Nc1ccc2c(c1)[C@@H]1C[C@H](CC(=O)NCc3cccnc3)O[C@@H](CO)[C@@H]1O2	.	/	/	.	.	.
Cc1c(N2C(=O)c3ccc(Br)cc3C2=O)c(=O)n(-c2ccccc2)n1C	/	.	36	/	/	/
NC(=O)CCN1CCC(c2nc3ccccc3s2)CC1	23.5	.	.	.	.	.
CC(=O)Nc1cccc(NC(=O)c2cccc3cccnc23)c1	15	.	.	.	.	.
CCC(=O)N1CC(=O)N2[C@H](CO)[C@H](c3ccc(C#Cc4cccnc4)cc3)[C@@H]2C1	.	/	/	.	.	.
O=C(/C=C/c1ccc(Br)o1)OCc1nc2ccsc2c(=O)[nH]1	25.3	.	.	/	.	.
C[n+]1ccccc1/C=C/c1ccc(F)c(F)c1	.	.	.	.	.	.
COc1ccc(/C=C2/C(=O)N(c3cccc(F)c3)N=C2C)c(OC)c1	.	.	.	37	.	.
C[C@H](O)C#Cc1ccc2c(c1)O[C@@H](CN(C)Cc1ccccc1)[C@H](C)CN([C@@H](C)CO)S2(=O)=O	.	/	/	.	.	.
C[C@H]1CCCCO[C@@H](CN(C)C(=O)CCCN(C)C)[C@@H](C)CN([C@@H](C)CO)C(=O)c2cc(NS(=O)(=O)c3ccc(F)cc3)ccc2O1	.	/	/	.	.	.
Cc1cccc(C)c1NC(=O)CSc1nnc(-c2ccco2)n1N	/	.	.	/	/	/
N#Cc1ccc(NC(=O)Cn2c3[n+](c4ccc(C(F)(F)F)cc42)CCCCC3)cc1	.	.	.	.	.	64
CCC(=O)N1CC2(CCN(Cc3ccc(F)cc3)CC2)c2c(n(C)c3cc(OC)ccc23)[C@@H]1CO	/	/	/	.	.	.
CN1C(=O)c2cc(NC(=O)c3cccs3)ccc2OC[C@H]2O[C@@H](CC(=O)N3CCCCC3)CC[C@H]21	.	/	/	.	.	.
CO[C@@H](CN(C)S(=O)(=O)c1ccc(C)cc1)[C@@H](C)CN(Cc1ccccc1Cl)[C@H](C)CO	.	/	/	.	.	.

Source: PubChem BioAssay
